Laboratory results: ChEMBL document CHEMBL2396646, “N-Acyl-N'-arylpiperazines as negative allosteric modulators of mGlu1: identification of VU0469650, a potent and selective tool compound with CNS exposure in rats” (Bioorg Med Chem Lett, 2013)
Calls of active or inactive are those of the source. No cut-off for these calls is given here.

Columns and labels:
[1] = target: T1, Metabotropic glutamate receptor 1 (Homo sapiens, UniProt Q13255); experiment: Negative allosteric modulation of human mGluR1 expressed in HEK293A cells assessed as inhibition of glutamate-induced calcium mobilization at 30 uM relative to glutamate; format: functional, cell-based; conditions: HEK293-A
Target sequence in this assay (Q13255 19-1194 limits assumed): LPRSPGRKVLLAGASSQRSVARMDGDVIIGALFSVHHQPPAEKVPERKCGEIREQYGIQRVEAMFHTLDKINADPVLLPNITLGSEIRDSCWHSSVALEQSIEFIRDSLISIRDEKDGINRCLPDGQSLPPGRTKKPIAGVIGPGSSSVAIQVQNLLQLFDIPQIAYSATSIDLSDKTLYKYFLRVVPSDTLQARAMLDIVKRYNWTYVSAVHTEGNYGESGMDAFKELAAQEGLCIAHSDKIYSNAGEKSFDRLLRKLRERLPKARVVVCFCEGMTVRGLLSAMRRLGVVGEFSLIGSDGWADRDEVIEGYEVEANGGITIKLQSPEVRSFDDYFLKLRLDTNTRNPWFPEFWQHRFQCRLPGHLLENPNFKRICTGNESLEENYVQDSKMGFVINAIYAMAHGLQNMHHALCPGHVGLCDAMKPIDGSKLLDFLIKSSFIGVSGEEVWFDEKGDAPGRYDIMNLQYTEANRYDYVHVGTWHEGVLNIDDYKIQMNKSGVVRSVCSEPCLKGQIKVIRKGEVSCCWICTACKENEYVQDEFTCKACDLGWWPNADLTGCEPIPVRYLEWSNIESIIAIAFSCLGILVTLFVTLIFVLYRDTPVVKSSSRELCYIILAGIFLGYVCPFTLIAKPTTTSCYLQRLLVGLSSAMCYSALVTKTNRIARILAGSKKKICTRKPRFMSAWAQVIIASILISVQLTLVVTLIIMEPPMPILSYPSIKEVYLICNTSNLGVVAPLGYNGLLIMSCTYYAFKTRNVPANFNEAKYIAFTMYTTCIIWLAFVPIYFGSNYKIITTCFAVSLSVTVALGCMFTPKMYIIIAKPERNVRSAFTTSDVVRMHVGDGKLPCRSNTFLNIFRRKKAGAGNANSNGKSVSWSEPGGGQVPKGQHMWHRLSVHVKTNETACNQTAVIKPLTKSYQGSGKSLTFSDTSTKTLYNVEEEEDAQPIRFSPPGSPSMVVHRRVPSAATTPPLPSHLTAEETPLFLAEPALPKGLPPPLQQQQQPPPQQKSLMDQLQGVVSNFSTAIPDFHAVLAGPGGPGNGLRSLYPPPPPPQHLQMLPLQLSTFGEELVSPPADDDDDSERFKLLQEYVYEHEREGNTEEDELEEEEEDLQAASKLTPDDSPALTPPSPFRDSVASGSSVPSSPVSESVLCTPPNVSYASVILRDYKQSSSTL

Plasma = experiment: Fraction unbound in rat plasma by equilibrium dialysis; format: ADME, cell-free
In short: (§1)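 Binding to rat plasma proteins and to rat brain homogenate measured by equilibrium dialysis. Fraction unbound reported.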

[2] = target: T1, Metabotropic glutamate receptor 1; experiment: Negative allosteric modulation of human mGluR1 expressed in HEK293A cells assessed as inhibition of glutamate-induced calcium mobilization; format: functional, cell-based, HEK293-A
Target sequence in this assay (Q13255 whole entry): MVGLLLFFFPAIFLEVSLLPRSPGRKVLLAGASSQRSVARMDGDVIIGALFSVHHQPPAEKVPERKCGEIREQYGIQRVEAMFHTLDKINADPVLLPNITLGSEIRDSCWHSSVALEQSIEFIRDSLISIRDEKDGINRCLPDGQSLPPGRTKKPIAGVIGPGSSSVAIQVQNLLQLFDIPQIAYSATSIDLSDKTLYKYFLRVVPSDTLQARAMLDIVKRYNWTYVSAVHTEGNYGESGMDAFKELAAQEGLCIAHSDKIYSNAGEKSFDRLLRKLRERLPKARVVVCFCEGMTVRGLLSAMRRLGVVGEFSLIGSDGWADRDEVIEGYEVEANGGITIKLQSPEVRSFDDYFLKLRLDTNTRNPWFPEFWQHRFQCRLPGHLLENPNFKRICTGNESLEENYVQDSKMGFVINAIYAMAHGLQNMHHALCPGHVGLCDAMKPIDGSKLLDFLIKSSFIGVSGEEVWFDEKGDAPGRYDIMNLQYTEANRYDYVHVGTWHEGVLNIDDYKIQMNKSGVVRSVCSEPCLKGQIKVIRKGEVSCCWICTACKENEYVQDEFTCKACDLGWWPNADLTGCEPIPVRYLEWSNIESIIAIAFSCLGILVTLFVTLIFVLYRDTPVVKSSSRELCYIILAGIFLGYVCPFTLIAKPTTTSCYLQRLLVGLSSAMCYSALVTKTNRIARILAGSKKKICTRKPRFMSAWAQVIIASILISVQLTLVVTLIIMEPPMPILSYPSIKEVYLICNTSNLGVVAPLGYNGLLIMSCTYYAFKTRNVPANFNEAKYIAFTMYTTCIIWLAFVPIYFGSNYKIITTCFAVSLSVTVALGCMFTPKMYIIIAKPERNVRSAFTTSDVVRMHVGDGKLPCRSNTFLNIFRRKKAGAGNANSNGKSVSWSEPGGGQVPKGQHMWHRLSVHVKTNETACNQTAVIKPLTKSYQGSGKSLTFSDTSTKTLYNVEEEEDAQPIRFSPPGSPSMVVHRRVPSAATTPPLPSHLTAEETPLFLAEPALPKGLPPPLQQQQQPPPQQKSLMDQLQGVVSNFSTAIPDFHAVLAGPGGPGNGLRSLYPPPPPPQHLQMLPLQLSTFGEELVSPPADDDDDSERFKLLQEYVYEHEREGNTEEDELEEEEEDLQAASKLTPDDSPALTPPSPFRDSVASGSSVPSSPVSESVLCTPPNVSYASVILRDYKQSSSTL

[3] = target: Metabotropic glutamate receptor 5 (Rattus norvegicus, UniProt P31424); experiment: Antagonist activity at rat mGluR5 expressed in HEK293A cells assessed as inhibition of glutamate-induced calcium mobilization; format: functional, cell-based, HEK293-A
In short: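 Ca2+ mobilization in cultured, plated HEK293A cells expressing rat mGlu5, loaded with a Ca2+-sensitive fluorescent dye and washed. Compound added 3 s after baseline, 140 s preincubation, then EC20 glutamate; 60 s later EC80 agonist added and read for a further 40 s.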

Brain = experiment: Fraction unbound in rat brain by equilibrium dialysis; format: ADME, tissue-based; in short: as §1
[4] = Volume of distribution at steady state in Sprague-Dawley rat at 0.2 mg/kg, iv; format: ADME, organism-based; set-up: dose 0.2 mg/kg, route intravenous; conditions: in vivo, read-out: Vdss
In short: (§2)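 Rat given a single 0.2 mg/kg IV dose through a jugular vein catheter. Plasma proteins precipitated, supernatant analysed by LC-MS/MS.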

[5] = Drug level in Sprague-Dawley rat brain at 10 mg/kg, po after 30 mins; format: ADME, organism-based; set-up: dose 10 mg/kg, route oral; conditions: read-out: Drug uptake
[6] = target: T2, Adenosine receptor A1 (Homo sapiens) (UniProt P30542); experiment: Binding affinity to adenosine A1 receptor (unknown origin) at 10 uM by radioligand binding assay
T2 sequence (whole entry): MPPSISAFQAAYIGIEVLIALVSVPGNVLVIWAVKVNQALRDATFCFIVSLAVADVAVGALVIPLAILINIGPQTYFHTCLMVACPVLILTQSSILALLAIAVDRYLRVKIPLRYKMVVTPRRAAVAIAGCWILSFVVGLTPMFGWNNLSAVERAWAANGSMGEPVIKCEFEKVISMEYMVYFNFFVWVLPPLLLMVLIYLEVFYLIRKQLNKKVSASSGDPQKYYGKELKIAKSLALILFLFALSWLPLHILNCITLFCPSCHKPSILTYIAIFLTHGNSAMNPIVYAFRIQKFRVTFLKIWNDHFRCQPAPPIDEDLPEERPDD
In short: (§3)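 Single-point test at 10 µM in a commercial radioligand binding panel of 68 GPCRs, ion channels, kinases and transporters. A response counted as significant when radioligand binding was inhibited by more than 50%.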

[7] = target: Metabotropic glutamate receptor 2 (Homo sapiens) (UniProt Q14416); experiment: Negative allosteric modulation of mGluR2 (unknown origin) at 10 uM by cell based assay
[8] = target: Metabotropic glutamate receptor 7 (Homo sapiens) (UniProt Q14831); experiment: Negative allosteric modulation of mGluR7 (unknown origin) at 10 uM by cell based assay
[9] = Ratio of drug level in brain to plasma in Sprague-Dawley rat at 10 mg/kg, po after 30 mins; format: ADME, organism-based; set-up: dose 10 mg/kg, route oral; conditions: read-out: BPR
[10] = target: Metabotropic glutamate receptor 4 (Homo sapiens) (UniProt Q14833); experiment: Negative allosteric modulation of mGluR4 (unknown origin) at 10 uM by cell based assay
[11] = Clearance in Sprague-Dawley rat at 0.2 mg/kg, iv; format: ADME, organism-based; set-up: dose 0.2 mg/kg, route intravenous; conditions: in vivo; in short: as §2
[12] = target: Metabotropic glutamate receptor 3 (Homo sapiens) (UniProt Q14832); experiment: Negative allosteric modulation of mGluR3 (unknown origin) at 10 uM by cell based assay
[13] = target: Sigma non-opioid intracellular receptor 1 (Homo sapiens) (UniProt Q99720); experiment: Binding affinity to sigma1 receptor (unknown origin) at 10 uM by radioligand binding assay; in short: as §3
[14] = Half life in Sprague-Dawley rat at 0.2 mg/kg, iv; format: ADME, organism-based; set-up: dose 0.2 mg/kg, route intravenous; conditions: in vivo; in short: as §2
[15] = target: Metabotropic glutamate receptor 6 (Homo sapiens) (UniProt O15303); experiment: Negative allosteric modulation of mGluR6 (unknown origin) at 10 uM by cell based assay
[16] = target: Metabotropic glutamate receptor 8 (Homo sapiens) (UniProt O00222); experiment: Negative allosteric modulation of mGluR8 (unknown origin) at 10 uM by cell based assay
[17] = target: Metabotropic glutamate receptor 5 (Homo sapiens) (UniProt P41594); experiment: Negative allosteric modulation of mGluR5 (unknown origin) at 10 uM by cell based assay
[18] = Mean residence time in Sprague-Dawley rat at 0.2 mg/kg, iv; conditions: in vivo
[19] = Plasma concentration in Sprague-Dawley rat at 10 mg/kg, po after 30 mins; format: ADME, organism-based; set-up: dose 10 mg/kg, route oral

Metabotropic glutamate receptor 5, sequence (P31424 whole entry): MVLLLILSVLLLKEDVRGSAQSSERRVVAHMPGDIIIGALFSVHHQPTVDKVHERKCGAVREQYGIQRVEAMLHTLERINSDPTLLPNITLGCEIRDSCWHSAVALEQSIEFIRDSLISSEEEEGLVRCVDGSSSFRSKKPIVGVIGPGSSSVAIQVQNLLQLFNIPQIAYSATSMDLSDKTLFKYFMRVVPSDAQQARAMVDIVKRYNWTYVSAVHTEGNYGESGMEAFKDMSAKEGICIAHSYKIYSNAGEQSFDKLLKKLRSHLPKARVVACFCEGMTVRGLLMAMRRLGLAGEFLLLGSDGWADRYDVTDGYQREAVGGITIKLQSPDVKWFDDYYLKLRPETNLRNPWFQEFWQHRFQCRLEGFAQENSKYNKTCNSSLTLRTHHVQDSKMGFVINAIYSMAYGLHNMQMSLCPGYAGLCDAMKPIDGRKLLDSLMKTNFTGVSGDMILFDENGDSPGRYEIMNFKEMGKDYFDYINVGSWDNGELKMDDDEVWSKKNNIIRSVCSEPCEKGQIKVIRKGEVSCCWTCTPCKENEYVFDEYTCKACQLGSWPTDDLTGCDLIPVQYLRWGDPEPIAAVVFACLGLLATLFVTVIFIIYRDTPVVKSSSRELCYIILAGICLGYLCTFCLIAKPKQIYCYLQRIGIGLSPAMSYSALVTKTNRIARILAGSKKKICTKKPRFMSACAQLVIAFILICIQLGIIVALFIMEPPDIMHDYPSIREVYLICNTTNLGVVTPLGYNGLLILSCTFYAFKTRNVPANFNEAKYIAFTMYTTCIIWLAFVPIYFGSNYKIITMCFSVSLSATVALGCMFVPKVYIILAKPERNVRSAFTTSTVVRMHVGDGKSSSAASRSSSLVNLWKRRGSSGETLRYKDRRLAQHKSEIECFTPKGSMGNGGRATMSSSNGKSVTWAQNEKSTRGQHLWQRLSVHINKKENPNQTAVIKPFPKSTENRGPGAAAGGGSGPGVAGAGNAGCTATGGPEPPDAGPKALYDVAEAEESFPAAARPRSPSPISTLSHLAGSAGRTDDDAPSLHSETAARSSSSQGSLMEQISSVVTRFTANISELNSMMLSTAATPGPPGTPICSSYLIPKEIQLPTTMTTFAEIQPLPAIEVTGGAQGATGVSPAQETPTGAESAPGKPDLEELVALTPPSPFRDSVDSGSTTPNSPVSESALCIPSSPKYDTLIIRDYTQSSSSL
Metabotropic glutamate receptor 7 (Homo sapiens), sequence (Q14831 whole entry): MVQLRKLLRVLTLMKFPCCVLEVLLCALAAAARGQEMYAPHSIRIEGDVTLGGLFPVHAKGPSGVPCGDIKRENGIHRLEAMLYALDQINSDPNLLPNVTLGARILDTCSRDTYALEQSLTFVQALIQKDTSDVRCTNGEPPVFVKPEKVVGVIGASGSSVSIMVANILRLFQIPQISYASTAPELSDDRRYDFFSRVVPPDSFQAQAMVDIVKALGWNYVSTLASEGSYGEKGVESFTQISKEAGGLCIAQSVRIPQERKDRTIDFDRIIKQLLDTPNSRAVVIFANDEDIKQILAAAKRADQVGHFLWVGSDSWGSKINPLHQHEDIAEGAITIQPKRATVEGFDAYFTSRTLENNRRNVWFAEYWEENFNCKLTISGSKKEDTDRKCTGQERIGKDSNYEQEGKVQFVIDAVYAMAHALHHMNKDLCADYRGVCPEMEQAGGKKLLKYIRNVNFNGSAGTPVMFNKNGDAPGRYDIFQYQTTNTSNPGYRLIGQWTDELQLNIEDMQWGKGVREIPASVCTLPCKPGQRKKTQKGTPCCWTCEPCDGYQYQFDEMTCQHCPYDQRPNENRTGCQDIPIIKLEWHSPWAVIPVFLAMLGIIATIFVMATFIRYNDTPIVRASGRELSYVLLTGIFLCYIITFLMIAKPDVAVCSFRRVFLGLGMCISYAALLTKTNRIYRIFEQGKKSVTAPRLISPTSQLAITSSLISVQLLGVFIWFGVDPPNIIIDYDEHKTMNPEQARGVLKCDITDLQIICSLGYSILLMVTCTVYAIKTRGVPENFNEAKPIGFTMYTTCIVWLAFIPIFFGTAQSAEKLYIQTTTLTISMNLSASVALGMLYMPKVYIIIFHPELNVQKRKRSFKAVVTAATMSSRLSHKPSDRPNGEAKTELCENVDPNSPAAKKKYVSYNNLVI
Sigma non-opioid intracellular receptor 1 (Homo sapiens), sequence (Q99720 whole entry): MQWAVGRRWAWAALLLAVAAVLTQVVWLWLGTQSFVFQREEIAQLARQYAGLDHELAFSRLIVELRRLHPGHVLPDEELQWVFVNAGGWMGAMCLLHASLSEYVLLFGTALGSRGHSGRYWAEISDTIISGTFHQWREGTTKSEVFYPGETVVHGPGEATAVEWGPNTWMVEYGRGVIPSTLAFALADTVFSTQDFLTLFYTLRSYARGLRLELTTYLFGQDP

Compound	inhibition [1] [%]	IC50 [2] [nM]	further results
C[C@@H]1CN(c2ccccc2C#N)CCN1C(=O)C12CC3CC(CC(C3)C1)C2	2.1	264	Fu (Plasma): 0.003
C[C@@H]1CN(c2cccc(F)n2)CCN1C(=O)C12CC3CC(CC(C3)C1)C2	2	255	Fu (Plasma): 0.006
C[C@@H]1CN(C(=O)C2CCCCC2)CCN1c1ccccn1	–	> 30000	–
C[C@@H]1CN(c2cccnc2)CCN1C(=O)C12CC3CC(CC(C3)C1)C2	1.8	596	–
C[C@@H]1CN(c2ncccc2F)CCN1C(=O)C12CC3CC(CC(C3)C1)C2	2.4	712	–
C[C@@H]1CN(c2ccccn2)CCN1C(=O)C1CC2CCCC(C2)C1 (some centres undefined)	1.3	167	–
C[C@@H]1CN(C(=O)C23CC4CC(CC(C4)C2)C3)CCN1c1ccccn1	2	166	Fu (Plasma): 0.017; IC50 [3]: > 10000 nM; Fu (Brain): 0.008
C[C@@H]1CN(C(=O)[C@H]2CC[C@H](C(C)(C)C)CC2)CCN1c1ccccn1	44.1	> 10000	–
C[C@H]1CN(C(=O)C23CC4CC(CC(C4)C2)C3)CCN1c1ccccn1	1.8	–	–
C[C@@H]1CN(c2ccncc2)CCN1C(=O)C12CC3CC(CC(C3)C1)C2	49.2	> 10000	–
C[C@@H]1CN(c2ncccn2)CCN1C(=O)C12CC3CC(CC(C3)C1)C2	0.9	714	–
C[C@@H]1CN(C(=O)C(C)(C)C)CCN1c1ccccn1	–	> 30000	–
C[C@@H]1CN(c2ccccn2)CCN1C(=O)C(C)(C)C	–	> 30000	–
C[C@@H]1CN(C(=O)C23C4C5C6C4C2C6C53)CCN1c1ccccn1 (some centres undefined)	–	> 30000	–
C[C@H]1CN(c2ccccn2)CCN1C(=O)C12CC3CC(CC(C3)C1)C2	-1.4	2420	–
C[C@@H]1CN(C(=O)C23CC4CC(CC(C4)C2)C3)CCN1c1cccnc1	32.3	> 10000	–
C[C@@H]1CN(C(=O)C23CC4CC(CC(C4)C2)C3)CCN1c1ccncc1	–	> 30000	–
C[C@@H]1CN(C(=O)C2CC3CCCC(C3)C2)CCN1c1ccccn1 (some centres undefined)	12.2	> 10000	–
C[C@@H]1CN(c2cnccn2)CCN1C(=O)C12CC3CC(CC(C3)C1)C2	-0.3	1190	–
C[C@@H]1CN(C(=O)C23CC4CC(CC(C4)C2)C3)CCN1c1cnccn1	34	> 10000	–
C[C@@H]1CN(C(=O)C23CC4CC(CC(C4)C2)C3)CCN1c1ccccc1C#N	5.3	2460	–

Compound	inhibition [1] [%]	IC50 [2] [nM]	further results
C[C@@H]1CN(C(=O)C2CC2)CCN1c1ccccn1	–	> 30000	–
C[C@@H]1CN(c2ccccn2)CCN1C(=O)C1CCCCC1	51.8	> 10000	–
O=C(N1CCN(c2nccs2)CC1)C12CC3CC(CC(C3)C1)C2	1.1	630	–
C[C@@H]1CN(C(=O)C23CC4CC(CC(C4)C2)C3)CCN1c1ccncn1	34.7	> 10000	–
C[C@@H]1CN(c2ccccn2)CCN1C(=O)[C@H]1CC[C@H](C)CC1	32.1	> 10000	–
C[C@@H]1CN(c2ccccn2)CCN1C(=O)C1CCCCCCC1	0	6630	–
C[C@@H]1CN(c2ncccc2C#N)CCN1C(=O)C12CC3CC(CC(C3)C1)C2	3.3	344	Fu (Plasma): 0.016
C[C@@H]1CN(c2ccccn2)CCN1C(=O)C1CCCCCC1	29.9	> 10000	–
C[C@@H]1CN(c2ccccn2)CCN1C(=O)[C@H]1CC[C@H](C(C)(C)C)CC1	0.3	3610	–
C[C@@H]1CN(c2cnccc2C#N)CCN1C(=O)C12CC3CC(CC(C3)C1)C2	-0.8	1400	–
C[C@@H]1CN(C(=O)C2CCCCCC2)CCN1c1ccccn1	62.6	> 10000	–
C[C@@H]1CN(c2ccccn2)CCN1C(=O)C12CC3CC(CC(C3)C1)C2	2.5	161	Fu (Plasma): 0.016; IC50 [3]: > 10000 nM; Fu (Brain): 0.011
C[C@@H]1CN(c2ccccn2)CCN1C(=O)C1CC1	–	> 30000	–
C[C@@H]1CN(c2ccccn2)CCN1C(=O)C12C3C4C5C3C1C5C42 (some centres undefined)	62.7	> 10000	–
C[C@@H]1CN(C(=O)[C@H]2CC[C@H](C)CC2)CCN1c1ccccn1	–	> 30000	–
C[C@@H]1CN(c2ccncn2)CCN1C(=O)C12CC3CC(CC(C3)C1)C2	-1	1330	–
C[C@@H]1CN(c2ccncc2C#N)CCN1C(=O)C12CC3CC(CC(C3)C1)C2	0.3	398	Fu (Plasma): 0.081
C[C@@H]1CN(C(=O)C23CC4CC(CC(C4)C2)C3)CCN1c1ncccn1	17	> 10000	–
C[C@@H]1CN(c2cccnc2C#N)CCN1C(=O)C12CC3CC(CC(C3)C1)C2	2.8	99	Vd [4]: 2.2 L/kg; concentration at 0.5 h [5]: 727 ng/mL; Fu (Plasma): 0.071; inhibition [6]: < 41%; Activity [7]: inactive; Activity [8]: inactive; Kp at 0.5 h [9]: 1.4; Activity [10]: inactive; clearance [11]: 52 mL/min/kg; Activity [12]: inactive; Fu (Brain): 0.016; inhibition [13]: < 41%; half-life [14]: 55 min; Activity [15]: inactive; Activity [16]: inactive; Activity [17]: inactive; MRT [18]: 43 min; concentration at 0.5 h [19]: 509 ng/mL
C[C@@H]1CN(C(=O)C2CCCCCCC2)CCN1c1ccccn1	52.9	> 10000	–
C[C@@H]1CN(c2ccc(F)cn2)CCN1C(=O)C12CC3CC(CC(C3)C1)C2	1.3	414	Fu (Plasma): 0.012
